These results are taken from ChEMBL document CHEMBL1177742, “Withanolide A and asiatic acid modulate multiple targets associated with amyloid-beta precursor protein processing and amyloid-beta protein clearance” (J Nat Prod, 2010).

Series [1] has as its system Cortical neurone. The series is described as follows: Induction of IDE levels in Sprague-Dawley rat primary cortical neurons at 5 to 100 uM after 24 hrs by immunoblot analysis. Format: functional, cell-based. The note with it: 1 to 10 uM, in the assay text read “1 to 10 uM” for “5 to 100 uM”. The method, boiled down:
(§1)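 Cortical neurons from neonatal Sprague-Dawley rats treated 24 h at 0, 5, 20, 100 μM or 0, 1, 5, 10 μM, with DMSO control. Lysates were immunoblotted on 10% Tris–HCl gels with IDE or NEP antibody (1:1000, 4 °C overnight), nitrocellulose transfer, HRP detection. Intensities normalized to actin; mean ± S.D. of three independent experiments, Student's t-test.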

Series [2] has as its system Cortical neurone. The series is described as follows: Induction of matured ADAM10 level in Sprague-Dawley rat primary cortical neurons after 24 hrs by immunoblot analysis. The series is classed as functional, cell-based. Summed up:
(§2)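 Primary cortical neurons (1-day-old Sprague-Dawley pups, 3–4 day cultures) treated 24 h at 0–100 μM or 0–10 μM, with DMSO control. Lysed in RIPA, protein quantified by BCA, equal amounts run on 10% Tris–HCl gels, nitrocellulose transfer. BACE1 and ADAM10 antibodies each 1:1000 overnight at 4 °C, HRP secondary, chemiluminescence. Mature ADAM10 is the ~60 kDa band. Bands normalized to actin; mean ± S.D., n=3, Student's t-test.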
(In general: In western blotting, separated proteins are transferred to a membrane and probed.)

Series [3] has as its system Cortical neurone. The series is described as follows: Reduction of BACE1 expression in Sprague-Dawley rat primary cortical neurons after 24 hrs by immunoblot analysis. The series is classed as functional, cell-based. Summed up: as §2
Series [4] relates to Cortical neurone. The series is described as follows: Induction of NEP levels in Sprague-Dawley rat primary cortical neurons at 5 uM after 24 hrs by immunoblot analysis. The series is classed as functional, cell-based. Summed up: as §1
Series [5] has as its system Cortical neurone. The series is described as follows: Cytotoxicity against Sprague-Dawley rat primary cortical neurons assessed as cell morphology at 10 uM after 24 hrs by MAP2 immunostaining. The series is classed as cell-based. The method, boiled down: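 Cortical neurons from 1-day-old Sprague-Dawley pups, plated on poly-D-lysine at 1 × 10^6 cells/well in DMEM with 10% horse serum, used at 3–4 days in culture. Treated 24 h alongside DMSO control (0.01% or 0.1%). Fixed in 4% paraformaldehyde, blocked with Triton X-100/BSA, MAP-2 (1:50) overnight at 4 °C, rhodamine secondary, imaged by fluorescence microscopy at 40X.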

Series [6] relates to Cortical neurone. The series is described as follows: Induction of ADAM10 activation in Sprague-Dawley rat primary cortical neurons after 24 hrs by immunoblot analysis. The series is classed as functional, cell-based. Summed up: as §2
The subject of series [7] is ADAM10 (alpha-secretase) (Rattus norvegicus). The series is described as follows: Increase in alpha-secretase activity in Sprague-Dawley rat primary cortical neurons assessed as increase in sAPPalpha level by immunoblot analysis. To be noted: Cerebral cortex neuron.
Series [8] deals with Cortical neurone. The series is described as follows: Induction of IDE levels in Sprague-Dawley rat Alzheimer's disease model primary cortical neurons after 24 hrs by immunoblot analysis. The series is classed as functional, cell-based.
Series [9] deals with ADAM10 (alpha-secretase) (Rattus norvegicus). The series is described as follows: Increase in alpha-secretase activity in Sprague-Dawley rat primary cortical neurons assessed as increase in C83 level by immunoblot analysis. To be noted: Cerebral cortex neuron.
Series [10] relates to Cortical neurone. The series is described as follows: Induction of IDE levels in Sprague-Dawley rat primary cortical neurons after 24 hrs by immunoblot analysis. Format: functional, cell-based. Summed up: as §1
The test system of series [11] is Cortical neurone. The series is described as follows: Cytotoxicity against Sprague-Dawley rat primary cortical neurons assessed as cell death at 100 uM after 24 hrs by MAP2 immunostaining. Format: cell-based. Summed up: (§3)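 Neurons from 1-day-old pups were plated at 1 × 10^6 cells/well on poly-D-lysine in DMEM with 10% horse serum, 25 mM glucose, 10 mM HEPES, 2 mM glutamine and antibiotics. Day 3–4 cultures were treated 24 h (vehicle 0.1% DMSO), fixed in 4% paraformaldehyde, blocked (0.1% Triton X-100, 1% BSA), stained with MAP-2 1:50 overnight at 4 °C plus rhodamine secondary, and imaged by fluorescence microscopy (40X).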

Series [12] deals with Cortical neurone. The series is described as follows: Cytotoxicity against Sprague-Dawley rat primary cortical neurons assessed as cell morphology at 100 uM after 24 hrs by MAP2 immunostaining. The series is classed as cell-based. The method, boiled down:
as §3

Active and inactive are the calls of the source. The calls are words filed in the database; no cut-off is given here.

For `C[C@H]1[C@H](C)CC[C@]2(C(=O)O)CC[C@]3(C)C(=CC[C@@H]4[C@@]5(C)C[C@@H](O)[C@H](O)[C@@](C)(CO)[C@@H]5CC[C@]43C)[C@H]12` [ASIATIC ACID], the result in [1] was inactive. In addition, the Activity result is “Dose-dependent effect” in series [2], “Dose-dependent effect” in series [3], “Non-toxic” in series [5] and “Dose-dependent effect” in series [6]. Further, the outcome in [4] was Active.

Consider `CC1=C(C)C(=O)O[C@@H]([C@](C)(O)[C@H]2CC[C@H]3[C@@H]4[C@@H]5O[C@@H]5[C@@]5(O)CC=CC(=O)[C@]5(C)[C@H]4CC[C@]23C)C1` [WITHANOLIDE A], for which the Activity entry in series [2] is “Dose-dependent effect”; in [3], “Dose-dependent effect”; in series [6], “Dose-dependent effect”; in series [10], “Dose-dependent effect”; in series [11], “Non-toxic”; in [12], “Non-toxic”. Besides, the outcome in [7], in series [8] and in [9] was Active.
